Source: PubChem BioAssay
Mot1-301 SUMO: SUMOylation pathway inhibition by Mot1-301 growth rescue; growth rescue, % at 18.8 µM; S. cerevisiae Mot1-301 growth rescue, ATP luminescence, 38.5C; percent above DMSO median, 100 means doubled; AID 2716; hit rate 1% among 320,000;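 active means every valid replicate shows activation above 250% relative to neutral control wells; inactive means the rest, any valid replicate at or below 250%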
Cneo AK release: Cryptococcus neoformans lysis via adenylate kinase release. C. neoformans lysis, adenylate kinase release luminescence, 4 h; normalised: neutral wells 0, clomiphene wells 100. lysis activity, % at 15 µM. hit rate 0.2% among 360,000. AID 651654;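 active means mean lysis activity across replicates of at least 80%, whatever share of replicates individually reach that level; inactive means mean lysis activity below 80%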
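Schedule: static 4 h at 37 °C with compound, 1 h detection; system: C. neoformans cells; benchmarks: Clomiphene as positive control; buffer or medium: fresh YPD medium; measure: luminescence rise reflecting yeast cell lysis; measured by: luminescent adenylate kinase detection reagent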
C2C12 statin: protects C2C12 myotubes from simvastatin toxicity | ATP luminescence, 48 h; scaled: DMSO 0, geranylgeraniol control 100 | rescue of ATP level, % at 7.49 µM | hit rate 0.78% among 330,000;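 active means mean ATP rescue above about 67%, or every replicate alone reaching that limit, limit read from the data, passing the limit was not always enough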;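 further: myotubes were challenged with 10 µM simvastatin during compound exposure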
Numbers stand for hits; i = inactive; ? = inconclusive; nt = no result given. Compounds with a hit are over-represented: about 1.5% of the library has one in this group of screens.

SMILES	Mot1-301 SUMO	Cneo AK release	C2C12 statin
CC(C)NC(=O)N(C)C[C@@H]1OCCCC[C@@H](C)Oc2ccc(NC(=O)c3ccccc3)cc2C(=O)N([C@H](C)CO)C[C@H]1C	nt	103	nt
CCn1c(SCC(=O)N/N=C\c2ccccc2OCC(=O)O)nnc1-c1ccc(Cl)cc1	i	i	i
O=C(C[C@@H]1CC[C@H]2[C@@H](COC[C@@H](O)CN2S(=O)(=O)c2cccc(Cl)c2)O1)NCCCN1CCOCC1	nt	i	i
CC(C)NC(=O)N(C)C[C@@H]1OCCCC[C@@H](C)Oc2ccc(NC(=O)c3ccccc3)cc2C(=O)N([C@@H](C)CO)C[C@@H]1C	nt	i	nt
O=C(C[C@@H]1CC[C@@H]2[C@H](COC[C@H](O)CN2Cc2ccc(C(F)(F)F)cc2)O1)NCCc1ccccc1	nt	i	?
O=C(C[C@@H]1C=C[C@@H](NS(=O)(=O)c2ccccc2)[C@@H](CO)O1)N1CCc2ccccc2C1	nt	i	i
C[C@H](CO)N1C[C@H](C)[C@@H](CN(C)C(=O)c2ccncc2)OCCCC[C@H](C)Oc2ccc(NC(=O)Cc3ccccc3)cc2C1=O	nt	102	i
O=C1CCC(C(=O)OCC(=O)C23CC4CC(CC(C4)C2)C3)N1 (centres undefined)	i	i	89.9
Cc1cc(C)n(C(=O)c2ccc(S(=O)(=O)NCC3CCCO3)cc2)n1 (centres undefined)	i	i	112
Cc1cc(N2CCN(S(=O)(=O)Cc3ccccc3)CC2)n2ncnc2n1	i	i	i
CN(CCc1ccccn1)c1ncnc2[nH]ncc12	i	i	i
COCCn1c(-c2ccccc2F)n[nH]c1=S	i	i	137
O=C(NCc1ccc(F)cc1)C1CC(=O)N(CCc2ccccc2)C1 (centres undefined)	i	nt	i
COCCCN1C(=O)c2[nH]nc(-c3cc(C)cc(C)c3O)c2C1c1ccc(O)c(OC)c1 (centres undefined)	i	nt	i
CCCCCCCC1CC(=O)C=C(C)C1C(=O)OCC (centres undefined)	i	i	i
O=[N+]([O-])c1ccc(NN=Cc2cccc(O)c2)nc1	nt	i	i
CS(=O)(=O)Nc1ccc2c(c1)[C@@H]1C[C@@H](CC(=O)NCc3ccccc3)O[C@@H](CO)[C@@H]1O2	nt	i	i
Cc1ccc(S(=O)(=O)Nc2ccc3c(c2)C(=O)N([C@@H](C)CO)C[C@@H](C)[C@H](CN(C)Cc2ccc(C(F)(F)F)cc2)OCCCC[C@@H](C)O3)cc1	nt	i	nt
CC(=O)NCCOc1cccc2ccccc12	i	i	i
Cc1ccc(CN(C(=O)c2ccco2)C(C(=O)NC2CCCC2)c2ccc(N3CCOCC3)cc2)cc1 (centres undefined)	i	i	119
O=S1(=O)CCC(N=Cc2cc(Br)ccc2O)C1 (centres undefined)	i	85	i
O=C(COc1ccc(Cl)cc1Cl)NCCN1CCCCC1	nt	i	i
C[n+]1cccc(CNC(=O)/C=N/O)c1	nt	nt	112.2
COc1ccc(/C=C/C(=O)N2CCN(c3ccccc3)CC2)cc1S(=O)(=O)N1CCOCC1	i	nt	nt
CCOC(=O)N1CCN(C(=O)CSCC(=O)Nc2nc(-c3ccc4c(c3)OCO4)cs2)CC1	i	i	122.0
SMILES	Mot1-301 SUMO	Cneo AK release	C2C12 statin
N#CCSc1nnc(COc2cccc3ccccc23)n1-c1ccccc1	i	i	nt
COc1cccc(CNC(=O)CCC2CCCN(C(=O)c3cccc(Cl)c3)C2)c1 (centres undefined)	i	i	i
c1ccc2c(c1)CNC1(CCCCC1)C2	i	i	107.2
COc1ccccc1-n1c(C)cc(SC)c(C(C)=O)c1=S	i	i	97.7
O=C(CSc1nc2c(sc3ccccc32)c(=O)n1Cc1ccco1)NCC1CCCO1 (centres undefined)	i	i	95
C[C@H](CO)N1C[C@H](C)[C@H](CN(C)S(=O)(=O)c2cccc(F)c2)Oc2ncccc2C1=O	nt	i	i
C[C@H]1CN([C@@H](C)CO)S(=O)(=O)c2ccc(C3=CCCCC3)cc2O[C@H]1CN(C)C(=O)C1CCC1	nt	i	i
O=C(O)C1CCC(=O)N(C2CC2)C1c1ccccc1 (centres undefined)	nt	i	107
Cc1ccc(-c2ccc(S(=O)(=O)NCC3CCCO3)cc2)cc1 (centres undefined)	i	nt	nt
Nc1ccccc1C(=O)N1CCC(O)(c2ccc(Cl)cc2)CC1	324.7	i	i
O=C(NCC1CCCO1)c1nn2c(C(F)(F)F)cc(-c3ccco3)nc2c1Cl (centres undefined)	i	i	i
CC(C)NC(=O)Nc1ccc2c(c1)C(=O)N([C@H](C)CO)C[C@@H](C)[C@H](CN(C)C(=O)c1ccncc1)OCCCC[C@H](C)O2	nt	i	nt
CC(C)NC(=O)N(C)C[C@@H]1OCCCC[C@H](C)Oc2ccc(NC(=O)Cc3ccccc3)cc2C(=O)N([C@H](C)CO)C[C@@H]1C	nt	i	nt
COc1ccc(NC(=O)Nc2ccc3c(c2)CC(=O)N([C@@H](C)CO)C[C@H](C)[C@H](CN(C)S(=O)(=O)c2cccs2)O3)cc1	nt	i	i
CN(c1ccccc1C(=O)Nc1cccc(Cl)c1Cl)S(C)(=O)=O	i	i	i
CSc1ccc(CCNS(=O)(=O)c2csc(C(N)=O)c2)cc1	i	i	90.5
O=c1c2ccccc2c(C=NC2CCS(=O)(=O)C2)c(O)n1-c1ccccc1 (centres undefined)	i	i	i
C/C=C(\C)C(=O)OC1c2c(ccc3ccc(=O)oc23)OC(C)(C)C1OC(C)=O (centres undefined)	i	i	nt
CC1(C)Cc2ccccc2-c2nnc(-c3ccc4ccccc4n3)n21	nt	i	i
CCn1c(CCCCc2n[nH]c(=S)n2CC)n[nH]c1=S	i	nt	nt
C/C(NCc1ccccc1)=C(\C#N)C(=O)NCc1ccccc1	i	i	i
C[C@@H]1CN([C@H](C)CO)C(=O)c2cc(NC(=O)Cc3cn(C)c4ccccc34)ccc2O[C@@H]1CN(C)C(=O)Nc1cccc2ccccc12	nt	i	i
Oc1ccccc1N1CCN(c2nnnn2-c2ccccc2)CC1	439.0	i	nt
